# Assay outcomes from PubChem BioAssay.
# Hits are enriched below; roughly 3.5% of the tested compounds scored in any of these assays.
# MrgX1 PAM = allosterically activates human MrgX1 receptor signaling. Q96LB2. MrgX1-HEK293, Fluo-4 calcium flux, FDSS; active compounds read high. B-score at 10 µM. actives 0.63% (n = 310,000). AID 588675;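 active = plate-corrected calcium response at least 3 library SD above typical, normal starting fluorescence, not activating the receptor alone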;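 also: compound read alongside a low EC10 to EC30 dose of BAM8-22 agonist; peak minus trough fluorescence over baseline measured at the second addition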
# Target sequence (Q96LB2 whole entry, looked up): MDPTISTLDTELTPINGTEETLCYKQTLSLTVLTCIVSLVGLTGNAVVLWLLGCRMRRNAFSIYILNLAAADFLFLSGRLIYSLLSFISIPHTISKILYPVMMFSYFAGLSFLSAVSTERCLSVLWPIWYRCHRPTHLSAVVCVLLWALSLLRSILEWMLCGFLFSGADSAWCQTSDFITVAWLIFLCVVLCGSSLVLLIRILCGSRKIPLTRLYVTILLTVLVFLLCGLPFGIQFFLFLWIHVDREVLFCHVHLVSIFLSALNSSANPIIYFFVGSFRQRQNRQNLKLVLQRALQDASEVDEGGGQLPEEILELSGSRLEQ
# MrgX1 antagonist = human MrgX1 receptor antagonism, primary screen; Q96LB2; MRGX1-HEK293 calcium flux, Fluo-4, BAM8-22 antagonism; active compounds read low; B-score at 10 µM; actives 1.3% (n = 310,000); AID 588676;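 active = calcium-response B-score plate-corrected more than 3 library SD below zero, starting fluorescence within 5 deviations, no agonist response on first addition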;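 also: peak minus trough fluorescence over baseline after final BAM8-22 challenge near maximal dose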
# MrgX1 ag = agonists of human MrgX1 receptor; AID 588627; MrgX1-HEK293 cells, Fluo-4 calcium fluorescence, agonist mode; active compounds read high; actives 0.44% (n = 310,000); B-score at 10 µM; Q96LB2;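 active = calcium response B-score plate-corrected fluorescence ratio at least 3 library SD, with starting fluorescence B-score inside 5 SD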
#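 System – MrgX1-expressing HEK293 cells · Incubation – cells plated overnight, dye loaded 0.5 h 37 °C, 0.5 h room temperature · Technique – kinetic Fluo-4 NW fluorescence of intracellular calcium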
# RGS4 act = RGS4 potentiation or activation; HEK293 M3R/inducible RGS4, carbachol calcium flux Fluo4; active compounds read low; B-score at 10 µM; actives 0.92% (n = 310,000); AID 463111;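 active = B-score of the integrated calcium signal more than 4 SD below the library mean, with starting fluorescence not abnormally high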;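 also: negative B-score means reduced calcium response which marks RGS4 activation or potentiation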
#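 Assay system: HEK293 FlpIn-TREx cells, stable M3R, doxycycline-inducible RGS4 / Probe or stimulus: carbachol, ECmax concentration / Times: overnight RGS4 induction, 30 min dye load 37 °C, 20 min compound RT / Signal: kinetic calcium fluorescence imaging with Fluo4-AM dye, 2 µM / Measure: Agonist-evoked peak-minus-minimum fluorescence over baseline, integrated ratio, B score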
# RGS4 inh = human RGS4 inhibition; B-score at 10 µM; actives 0.45% (n = 310,000); HEK293 M3R/RGS4 inducible, Fluo-4 calcium flux; active compounds read high; triggered by carbachol at its EC20; P49798;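 active = B-score, a plate-corrected calcium signal, over three deviations above library mean, with baseline fluorescence within five deviations of library mean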;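 also: RGS4 expression induced by doxycycline in cells with stable M3 receptor; B-score is computed from the integrated fluorescence ratio over baseline after carbachol; higher B-score means a larger calcium signal and so more RGS4 inhibition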
# Target sequence (P49798 whole entry, looked up): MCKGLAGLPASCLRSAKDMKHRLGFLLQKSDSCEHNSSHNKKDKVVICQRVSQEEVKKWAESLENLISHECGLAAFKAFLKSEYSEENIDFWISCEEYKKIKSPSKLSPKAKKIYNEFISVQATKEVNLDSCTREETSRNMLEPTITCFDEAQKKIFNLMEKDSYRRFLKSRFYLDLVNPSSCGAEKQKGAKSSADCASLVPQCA
# * marks the source's active call; other numbers are inactive results; i = inactive; x = not tested or not shown; ! = not confirmed by another sample.
SMILES,MrgX1 PAM,MrgX1 antagonist,MrgX1 ag,RGS4 act,RGS4 inh
CCOC(=O)c1cc2c(ccn2C)n1Cc1ccccc1Cl,i,i,i,-7.3*,i
COc1ccc(-c2cc(C(=O)N(C)Cc3ccccc3F)c3ccccc3n2)cc1OC,i,i,i,-8.2*,i
CN1CCC(=C2c3ccccc3C=Cc3ccccc32)CC1,i,i,i,i,i
CCOc1ccc(CNC(=O)CN2C(=O)CSc3ccc(S(=O)(=O)N4CCOCC4)cc32)cc1OC,i,i,i,i,i
COc1cccc(C2C3=C(N=c4s/c(=C\c5ccc(OCC(=O)O)cc5)c(=O)n42)c2ccccc2CC3)c1 (stereo not drawn),i,-7.5*,i,-8.4*,i
COc1ccc(/C(C)=N/NC(=O)CNC(=O)/C=C\c2ccco2)cc1,i,i,i,i,i
CCOc1ccc(S(=O)(=O)Nc2ccc(C(=O)NCC(C)(C)N3CCOCC3)cc2)cc1,i,-4.9*,i,i,i
CCOc1ccc(CSC2=NCCN2)cc1[N+](=O)[O-],i,i,i,i,i
COc1cc(/C=C(\C#N)C(=O)NC2CCCCC2C)ccc1OS(=O)(=O)c1ccc(C)cc1 (stereo not drawn),i,i,i,i,i
Nc1cc2c3c(cccc3c1)C(=O)N(CCN1CCCC1)C2=O,i,-4.7*,i,i,i
CC(C)(C#CC(O)(c1ccccc1)c1ccccc1)N1CCCCC1,i,i,i,-7.1*,i
CC(C)(C)OC(=O)C(C)(C)Sc1nnc(N)s1,i,i,i,i,i
O=C(Cc1c(Cl)cccc1Cl)NC1=NCCS1,i,i,i,i,i
C/C(=C\C(=S)Nc1ccccc1)Nc1ccc2ccccc2c1,i,-4.5*,i,i,i
COc1cc(/C=N/N=C(N)N)ccc1OCc1ccccc1Cl,6.5*,i,i,i,i
Cc1nc(N2CCN(c3ccc(Cl)cc3)CC2)[nH]c(=O)c1C,i,i,i,i,i
COc1cccc(N2C(=O)CC(NNc3nc4ccccc4s3)C2=O)c1 (stereo not drawn),i,i,30*,i,i
COC(=O)Cc1csc(Nc2ccc(F)c(Cl)c2)n1,i,i,i,i,i
O=C(Nc1ccc(C(=O)N2CCCc3ccccc32)cc1)c1cccs1,i,i,i,i,i
O=C1OC(c2ccc(F)cc2)=C/C1=C\c1ccc([N+](=O)[O-])o1,i,-7.8*,i,i,i
CCN1CCN(c2c(Cl)cccc2NC(=O)c2cc3ccccc3o2)CC1,i,i,i,i,i
COc1ccc(NC(C)=O)cc1NC(=O)C1CCN(C(=O)Nc2ccccc2)CC1,i,i,i,i,i
Cc1c(NC(=O)C2CCCN(S(=O)(=O)c3cnc[nH]3)C2)c(=O)n(-c2ccccc2)n1C (stereo not drawn),i,-7.3*,i,i,i
COc1ccc(CCNC(=O)Cn2c(=O)n(CCCC(=O)NCc3ccco3)c(=O)c3sccc32)cc1OC,6.4*,i,i,i,i
COc1ccc(OC)c(Nc2nc(N(C)c3ccccc3)nc(N)c2[N+](=O)[O-])c1,i,i,i,-8.1*,i
SMILES,MrgX1 PAM,MrgX1 antagonist,MrgX1 ag,RGS4 act,RGS4 inh
CCCCCCSc1cc(-c2nc3cc(C)ccn3c2NCCCC)ccc1OC,i,i,i,i,i
CCn1c(SCC(=O)N2CCCCC2C)nnc1-c1ccco1 (stereo not drawn),i,i,i,i,i
Cc1nn(-c2ccccc2)nc1CNC(=O)c1ncoc1-c1ccccc1,i,i,i,-7.4*,i
CC(C)Nc1ccc(Nc2ccnc3cc4ccccc4cc23)cc1,i,i,i,-9.9*,i
Cc1cc(C(=O)NNS(=O)(=O)c2ccc(C(C)(C)C)cc2)nn1C(C)(C)C,9.8*,i,i,i,i
CC(CN1CCCCC1)C(=O)NNC(=O)C12CC3CC(CC(C3)C1)C2 (stereo not drawn),7.6*,i,i,i,i
O=[N+]([O-])c1cccc(S(=O)(=O)N/N=C/c2ccc(O)cc2)c1,6.6*,i,i,i,i
C/C(=N\NC(=O)c1cccc([N+](=O)[O-])c1)c1cccs1,13*,i,i,i,i
CC(=O)Nc1nc(C)c(-c2csc(Nc3cccc(C(C)=O)c3)n2)s1,i,i,i,-7.5*,i
Cc1cc(NC(=O)CCS(=O)(=O)c2nc(-c3ccccc3)cc(C(F)(F)F)n2)no1,i,i,i,x,x
COC(=O)c1sc(NC(=O)CCCn2nc([N+](=O)[O-])cc2C)c(C(=O)OC)c1C,i,-6.1*,i,i,i
Cc1c(C(=O)NCCC2=CCCCC2)oc2ccc(S(=O)(=O)N3CCC4(CC3)OCCO4)cc12,i,i,i,-8*,i
CCN(CC(=O)NCc1cccs1)C(=O)C1CC(=O)N(c2ccc(OC)cc2OC)C1 (stereo not drawn),i,-4.8*,i,i,i
CCCCN(C(=O)C(C)Oc1cccc(Cl)c1)c1c(N)n(CCC)c(=O)[nH]c1=O (stereo not drawn),i,-5.1*,i,i,i
CN(C(=O)C(C)(C)C)c1ccc(OCC(=O)N2CCc3ccccc3C2)cc1,i,i,i,-7.4*,i
COc1ccc(C(CC(=O)c2ccc(C)cc2)Nc2ccc([N+](=O)[O-])cc2)cc1 (stereo not drawn),i,i,i,i,i
CCN(CC)C(=O)C(=O)c1cn(CCOc2ccccc2)c2ccccc12,i,i,i,-7.1*,i
CC1S/C(=N/N=C/c2cccs2)NC1=O (stereo not drawn),i,i,i,i,i
Cc1ccccc1-n1c(SCc2c(C)noc2C)nnc1-c1c[nH]c2ccccc12,i,-4.5*,i,i,i
Cc1ccccc1C(=O)Nc1ccnn1C1CCN(Cc2ccccn2)CC1,i,i,i,i,i
Cc1cccc(NC(=O)c2ccccn2)c1C,i,i,i,i,i
CCCCNc1c(-c2ccc(SC3CCCCC3)cc2)nc2ccccn12,i,i,i,i,i
Cc1cc(C(F)(F)F)nn1CC(=O)NCc1cccs1,i,i,i,i,i
O=C1c2cccnc2C(=O)N1Cc1ccc(S(=O)(=O)N2CCOc3ccccc32)cc1,i,i,i,i,i
